A1 apoptosis 2: A1 inhibitors via caspase activation, primary screen, cell-based, luminescence, HTS, two replicates. MEF A1-2A-BIM cells, caspase-Glo luminescence, 3 h; percent of clofoctol response, DMSO zero. caspase activation, % (test concentration not listed). 24,000 tested, under 10 active; in the data active = caspase activation above about 5.9%
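System: mouse embryonic fibroblasts co-expressing A1 and BIM (A1-2A-BIM), primed for A1 dependence; amount: 2500 cells/well; doses: 50 nL pinned compound; schedule: cells settled overnight, compound exposure 3 h at 37 °C, 5% CO2; detection: Caspase-Glo 3/7 luminescence, 1 h at room temperature; read-out: Caspase-3/7 activation, seen as rise in luminescence signal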
T cruzi intra: inhibitors of intracellular Trypanosoma cruzi, primary screen, cell-based, plate reader, single point, set 2; intracellular Trypanosoma cruzi in host cells; activity score (inhibition), % at 5.01 µM; 4.9% of 22,000 active; in the data active = activity score above about 55%;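 also: parasites and compound incubated about four days before reading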
INS-1E ATP HTS: protection of INS-1E cells from cytokine death, primary screen, ATP luminescence, single point; AID 488910, 2010; protection from cytokine-induced ATP loss, % at 10 µM; 0.1% of 20,000 active; INS-1E cytokine-induced death, 48 h; normalised: neutral wells 0, positive control 100;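 active = mean replicate protection from cytokine-induced ATP loss at least 50% and at least 75% of replicates each reaching 50%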
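Assay system: INS-1E rat cells / Quantity: 8000 cells per well / Medium: RPMI without phenol red, 5% FBS / Probe or stimulus: three-cytokine cocktail (IFN-γ, TNF-α, IL-1β) / Dosing: one compound concentration, pin transfer / Timing: 48 h co-treatment, 10 min post-lysis read / Technique: CellTiter-Glo luminescence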
A number is an active result. The entries come from a sample that favours hits as a whole.

`COC(=O)[C@]1(Cc2ccccc2N=[N+]=[N-])N=C(c2ccc(OCCCO)cc2)O[C@@H]1c1ccccc1CN=[N+]=[N-]` gave A1 apoptosis 2 inactive.
C[C@@H]1CN([C@@H](C)CO)C(=O)c2cc(NC(=O)Nc3ccc4c(c3)OCO4)ccc2O[C@@H](C)CCCCO[C@H]1CN(C)CC1CCCCC1 was read as A1 apoptosis 2 inactive.
Screening O=C(O)CCCCCCC(=O)N/N=C/c1ccc(C(F)(F)F)cc1 returned T cruzi intra inactive and INS-1E ATP HTS inactive.
Screening C[C@H]1CN([C@@H](C)CO)C(=O)c2cccc(NS(=O)(=O)c3ccc(Cl)cc3)c2O[C@@H]1CN(C)Cc1ccc(-c2ccccc2)cc1 returned A1 apoptosis 2 inactive, T cruzi intra inactive and INS-1E ATP HTS inactive.
For O=C(N/N=C/c1cccc(O)c1)c1ccccn1 the results were A1 apoptosis 2 inactive, T cruzi intra inactive and INS-1E ATP HTS inactive.
C[C@H]1CN([C@@H](C)CO)C(=O)Cc2cc(NC(=O)Nc3cccc4ccccc34)ccc2O[C@@H]1CN(C)CC1CC1 was read as A1 apoptosis 2 inactive, T cruzi intra inactive and INS-1E ATP HTS inactive.
Screening Cc1noc(C)c1S(=O)(=O)Nc1ccc2c(c1)C(=O)N([C@@H](C)CO)C[C@@H](C)[C@H](CN(C)Cc1ccc(C(F)(F)F)cc1)O2 returned T cruzi intra inactive and INS-1E ATP HTS inactive.
Cc1ccc(S(=O)(=O)Nc2ccc3c(c2)CC(=O)N([C@H](C)CO)C[C@H](C)[C@H](CN(C)S(=O)(=O)c2ccccc2)O3)cc1 was read as A1 apoptosis 2 inactive, T cruzi intra inactive and INS-1E ATP HTS inactive.
COc1ccc(S(=O)(=O)N(C)C[C@@H]2Oc3ccc(NS(=O)(=O)c4ccc(F)cc4)cc3CC(=O)N([C@H](C)CO)C[C@@H]2C)cc1 was read as T cruzi intra inactive and INS-1E ATP HTS inactive.
For Cc1noc(C)c1S(=O)(=O)Nc1ccc2c(c1)C(=O)N([C@@H](C)CO)C[C@H](C)[C@@H](CN(C)Cc1ccc(C(F)(F)F)cc1)O2 the results were T cruzi intra 64.8 and INS-1E ATP HTS inactive.
For COc1cccc(/C=C2\SC(=S)N(CCCC(=O)O)C2=O)c1 the results were A1 apoptosis 2 inactive.
Screening C[C@H]1CN([C@@H](C)CO)C(=O)c2cccc(NC(=O)Nc3ccc(C(F)(F)F)cc3)c2O[C@@H]1CN(C)Cc1ccc(Oc2ccccc2)cc1 returned A1 apoptosis 2 inactive, T cruzi intra inactive and INS-1E ATP HTS inactive.
Screening COc1ccc(COC[C@]23NC(=S)N[C@H](c4ccccc4O2)[C@H]3CO[Si](C)(C)C(C)(C)C)cc1 returned A1 apoptosis 2 inactive.
C[C@H]1CN([C@@H](C)CO)C(=O)c2cccc(NC(=O)Nc3ccc(C(F)(F)F)cc3)c2O[C@H]1CN(C)Cc1ccc2c(c1)OCO2 was read as T cruzi intra 85 and INS-1E ATP HTS inactive.
`CC(C)NC(=O)N(C)C[C@@H]1OCCCC[C@H](C)Oc2ccc(NC(=O)C3CCCCC3)cc2C(=O)N([C@@H](C)CO)C[C@H]1C` gave A1 apoptosis 2 inactive.
`COc1ccc(S(=O)(=O)Nc2ccc3c(c2)C(=O)N([C@@H](C)CO)C[C@H](C)[C@H](CN(C)Cc2ccc(Oc4ccccc4)cc2)O3)cc1` gave T cruzi intra 74 and INS-1E ATP HTS inactive.
Screening CCO[C@@H]1OC(C(=O)N2CCOCC2)=C[C@H](c2ccc3c(c2)OCO3)[C@H]1CCCO returned A1 apoptosis 2 inactive.
Screening C[C@@H]1CN([C@H](C)CO)C(=O)CCCn2nncc2CO[C@H]1CN(C)S(=O)(=O)c1ccc(-c2ccccc2)cc1 returned A1 apoptosis 2 inactive, T cruzi intra inactive and INS-1E ATP HTS inactive.
Cc1noc(C)c1S(=O)(=O)Nc1ccc2c(c1)C(=O)N([C@H](C)CO)C[C@@H](C)[C@@H](CN(C)Cc1ccc(C(F)(F)F)cc1)O2 was read as T cruzi intra inactive and INS-1E ATP HTS inactive.
Screening C[C@@H]1CCCCO[C@@H](CN(C)Cc2ccc(Cl)c(Cl)c2)[C@@H](C)CN([C@H](C)CO)C(=O)c2cc(NS(=O)(=O)c3ccccc3)ccc2O1 returned T cruzi intra 65.6 and INS-1E ATP HTS inactive.
`C[C@@H]1CCCCO[C@@H](CN(C)Cc2ccc(C(F)(F)F)cc2)[C@@H](C)CN([C@H](C)CO)C(=O)c2cc(NC(=O)Cc3ccccc3)ccc2O1` gave T cruzi intra 63 and INS-1E ATP HTS inactive.
C[C@@H]1CN([C@H](C)CO)C(=O)c2cc(NC(=O)Nc3ccc(F)cc3)ccc2O[C@@H](C)CCCCO[C@@H]1CN(C)Cc1ccc(C(F)(F)F)cc1 was read as A1 apoptosis 2 inactive.
For C[C@@H]1CN([C@@H](C)CO)C(=O)c2cccc(NC(=O)c3nc4ccccc4s3)c2O[C@H]1CN(C)Cc1ccc(C(=O)Nc2ccccc2N)cc1 the results were T cruzi intra 70.1 and INS-1E ATP HTS inactive.
C[C@@H]1CN([C@@H](C)CO)C(=O)c2cc(NC(=O)Nc3ccc(C(F)(F)F)cc3)ccc2O[C@@H](C)CCCCO[C@@H]1CN(C)C(=O)C1CCCCC1 was read as A1 apoptosis 2 inactive.
For C[C@@H]1CN([C@H](C)CO)C(=O)Cc2cc(NC(=O)Nc3cccc4ccccc34)ccc2O[C@H]1CN(C)CC1CCCCC1 the results were T cruzi intra 68 and INS-1E ATP HTS inactive.
For C[C@@H]1CN([C@@H](C)CO)C(=O)c2cc(NC(=O)Nc3ccc(F)cc3)ccc2O[C@@H](C)CCCCO[C@H]1CN(C)Cc1ccc(Cl)c(Cl)c1 the results were A1 apoptosis 2 inactive.
`C=CCN1C(=O)[C@]2(O[C@H](CCO)[C@@H]([Si](C)(C)c3ccc(OC)cc3)[C@@H]2C)c2cc(I)ccc21` gave A1 apoptosis 2 9.0.
`Cc1nnc(Sc2ccc(/C=N/NC(=O)c3ccc(C(=O)NO)cc3)o2)n1C` gave A1 apoptosis 2 inactive, T cruzi intra inactive and INS-1E ATP HTS inactive.
CC(C)NC(=O)Nc1ccc2c(c1)C(=O)N([C@@H](C)CO)C[C@H](C)[C@H](CN(C)Cc1ccccc1)O2 was read as A1 apoptosis 2 inactive and T cruzi intra inactive.
Cc1noc(C)c1S(=O)(=O)Nc1cccc2c1O[C@H](CN(C)Cc1ccc(C(=O)Nc3ccccc3N)cc1)[C@H](C)CN([C@H](C)CO)C2=O was read as T cruzi intra 60 and INS-1E ATP HTS inactive.
O=C(NO)c1ccc(C(=O)N/N=C/c2cc(Br)cc([N+](=O)[O-])c2O)cc1 was read as A1 apoptosis 2 inactive, T cruzi intra inactive and INS-1E ATP HTS inactive.
For COc1ccc(NC(=O)Nc2cccc3c2O[C@H](CN(C)Cc2ccc(C(F)(F)F)cc2)[C@@H](C)CN([C@H](C)CO)C3=O)cc1 the results were T cruzi intra inactive and INS-1E ATP HTS inactive.
C[C@H](CO)N1C[C@H](C)[C@H](CN(C)Cc2ccc(Cl)c(Cl)c2)Oc2c(NC(=O)c3ccc(-c4nccs4)cc3)cccc2C1=O was read as T cruzi intra 60.5 and INS-1E ATP HTS inactive.
For O=C(NN=C1CCCCCC1)c1ccccc1O the results were T cruzi intra inactive and INS-1E ATP HTS inactive.

Source: PubChem BioAssay (Broad Institute)
